Source: PubChem BioAssay
The list is not random: actives were taken first. Their share in the collection is about 3.5%.
MEKK3 PB1 HTS: raises or lowers MEK5 binding to the human MEKK3 PB1 domain; Q99759; bead-based flow cytometry, Alexa488-MEK5 binding to MEKK3; actives lie on both sides; 0 = blocked by unlabeled MEK5, 100 = vehicle; binding response (% of control), % at 10 µM; 290,000 compounds, 1.4% hits;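 active = binding response more than 3 SD above or below the average of its plate-row segment, actives on both sides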;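 also: Alexa488 bead fluorescence after subtracting the streptavidin-only scavenger bead signal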
MEKK2 WT-MEK5: raises or lowers MEK5 binding to wildtype human MEKK2 PB1 domain | Q9Y2U5 | bead flow cytometry, Alexa488-MEK5 binding to MEKK2 WT; actives lie on both sides | binding response (% of control), % at 10 µM | 290,000 compounds, 1.1% hits | AID 1531; in the data active = binding response below about 67% or above about 130%
ABCB1 inh: human ABCB1 inhibition, ABCG2 as counter-screen; P08183; CCRF-Adr cells, JC-1 efflux, flow cytometry; inhibition, % at 6.6 µM; 190,000 compounds, 0.067% hits; AID 1326; in the data active = inhibition above about 40%;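 also: higher value means more JC-1 retained so stronger ABCB1 efflux block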
ABCG2 block: human ABCG2 inhibition, ABCB1 as counter-screen; IgMXP3 cells, JC-1 efflux, flow cytometry; inhibition, % at 6.6 µM; Q9UNQ0; AID 1325; 190,000 compounds, 0.1% hits;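 active = inhibition above 80%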
Target sequence (Q9UNQ0 whole entry, looked up): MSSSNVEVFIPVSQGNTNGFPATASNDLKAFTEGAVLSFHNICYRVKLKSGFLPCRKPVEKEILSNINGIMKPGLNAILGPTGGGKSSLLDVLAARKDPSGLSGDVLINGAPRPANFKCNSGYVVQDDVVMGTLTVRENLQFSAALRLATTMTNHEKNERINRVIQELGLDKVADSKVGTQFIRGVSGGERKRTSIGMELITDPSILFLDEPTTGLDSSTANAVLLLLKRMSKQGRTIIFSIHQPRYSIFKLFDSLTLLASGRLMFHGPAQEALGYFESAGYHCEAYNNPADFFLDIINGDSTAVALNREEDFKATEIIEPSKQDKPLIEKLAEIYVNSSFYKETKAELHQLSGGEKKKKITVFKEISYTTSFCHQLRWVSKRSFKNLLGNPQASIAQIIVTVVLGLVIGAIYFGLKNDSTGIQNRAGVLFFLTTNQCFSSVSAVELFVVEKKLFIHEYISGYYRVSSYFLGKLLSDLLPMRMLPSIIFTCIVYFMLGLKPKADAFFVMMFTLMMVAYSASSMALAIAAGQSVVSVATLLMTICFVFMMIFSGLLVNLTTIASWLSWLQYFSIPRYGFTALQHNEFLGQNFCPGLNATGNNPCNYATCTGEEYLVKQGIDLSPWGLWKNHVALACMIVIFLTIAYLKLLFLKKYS
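Test system: ABCG2 IgMXP3 and barcoded ABCB1 CCRF-Adr cell mix; Schedule: cells with compound and JC-1, 10 min at 25 °C, rotating, no wash; Technique: flow cytometry of retained JC-1 fluorescence; Measure: % inhibition of efflux relative to nicardipine and DMSO; Controls: nicardipine high and DMSO low controls.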
MEKK2mut PB1 HTS: signal of MEK5 binding to mutant human MEKK2 PB1 domain; bead flow cytometry, Alexa488-MEK5 binding to MEKK2 mutant; percent response, % at 10 µM; 290,000 compounds, 0.35% hits; in the data active = percent response above about 24%, passing the limit was not always enough
WT yeast gro inh: growth inhibition of WT yeast, mitochondrial fusion screen; mitochondrial fusion phenotypic screen, WT strain; inhibition, % at 10 µM; AID 1362; 190,000 compounds, 2.1% hits; in the data active = inhibition above about 58%; tested in S. cerevisiae
MEKK2wt confirm: raises or lowers MEK5 binding to wildtype human MEKK2, retest; shares compounds with MEKK3 PB1 HTS; bead flow cytometry, Alexa488-MEK5 binding to MEKK2 WT; actives lie on both sides; binding response (% of control), % at 10 µM; 5,900 compounds, 2.4% hits; AID 1892; in the data active = binding response below about 16% or above about 210%; inactive = in between
MEKK2mut-MEK5: signal of MEK5 binding to mutant human MEKK2, retest | shares compounds with MEKK3 PB1 HTS | bead flow cytometry, Alexa488-MEK5 binding to MEKK2 mutant | percent response, % at 10 µM | 5,900 compounds, 2% hits | AID 1893; in the data active = percent response mostly above about 71%, no sharp cut-off; inactive = mostly below about 38%;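 also: higher means compound restores mutant binding toward wildtype level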
MEKK3 confirm: MEKK3-MEK5 PB1 inhibition, single concentration confirmation | shares compounds with MEKK3 PB1 HTS | bead flow cytometry, Alexa488-MEK5 binding to MEKK3; hits give low values | binding response (% of control), % at 10 µM | 5,900 compounds, 1.8% hits | AID 1894;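 active = binding response below 72% of control, or above a set upper limit, though filed actives all read lower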;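 also: lower values mean stronger disruption of MEK5 binding to MEKK3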
Of the large screens only hits and unclear results are named; the others gave an inactive call (follow-up assays come after a bar, where shown); [ ] = another dose, or the depositor's remark.

Cc1cccc(NC(=O)CCNC(=O)c2ccc(Br)cc2)c1C	none (no result: ABCB1 inh, ABCG2 block, WT yeast gro inh)
N#C/C(=C\C1=C(N2CCOCC2)C(=C/c2cccc([N+](=O)[O-])c2)/CC1)C(=O)Nc1ccccc1F	MEKK3 PB1 HTS 9.0[inhibitor] (no result: MEKK2 WT-MEK5) | MEKK2wt confirm inactive | MEKK2mut-MEK5 inactive | MEKK3 confirm inactive
Cc1ccc(NS(=O)(=O)c2cc([N+](=O)[O-])ccc2N/N=C/c2sc(N3CCOCC3)nc2-c2ccccc2)c(C)c1	MEKK3 PB1 HTS 10[inhibitor] (no result: MEKK2 WT-MEK5, ABCB1 inh, ABCG2 block, WT yeast gro inh) | MEKK2wt confirm inactive | MEKK2mut-MEK5 inactive | MEKK3 confirm inactive
Cc1nc(NCc2ccc3c(c2)OCO3)c2oc3ccccc3c2n1	MEKK3 PB1 HTS 70.0[inhibitor] | MEKK2wt confirm inactive | MEKK2mut-MEK5 inactive | MEKK3 confirm inactive
CCCCn1c(-c2ccc(C(C)(C)C)cc2)nc2cc3[nH]c(=O)c(C(C)C)nc3cc21	MEKK2 WT-MEK5 69.0[inhibitor] (no result: ABCB1 inh, ABCG2 block, WT yeast gro inh) | MEKK2wt confirm inactive | MEKK2mut-MEK5 inactive | MEKK3 confirm inactive
O=C(Cn1c(O)c(/C=C2\C=Nc3ccccc32)sc1=O)Nc1ccc2c(c1)OCO2	MEKK3 PB1 HTS 79.0[inhibitor] | MEKK2wt confirm inactive | MEKK2mut-MEK5 inactive | MEKK3 confirm inactive
CCNc1nc(N)c(C(=O)c2ccc(Cl)s2)s1	none
CN=c1scc(-c2cccs2)n1/N=C/c1ccc(O)c(O)c1O	none
COc1ccc(-c2noc(CN(C(=O)C(C)(C)C)C(C)C)n2)cc1	MEKK2mut PB1 HTS 25.0 | MEKK2wt confirm inactive | MEKK2mut-MEK5 inactive | MEKK3 confirm inactive
c1ccc(CSc2nc3ncncc3[nH]2)cc1	none (no result: ABCB1 inh, ABCG2 block, WT yeast gro inh)
COc1ccc(C(=O)Nc2ccc3c(c2)C(=O)c2ccccc2C3=O)cc1OC	none
CSc1ncc(CN2CCc3c([nH]c4ccccc34)C2c2cccc(O)c2)cn1 (stereo not drawn)	none
Cc1ccc(S(=O)(=O)CCSc2n[nH]c(=O)n2-c2ccc3c(c2)OCCO3)cc1	none (no result: ABCB1 inh, ABCG2 block, WT yeast gro inh)
CC(=O)Nc1sc2c(c1C(c1ccc(F)cc1)N1CCOCC1)CCCC2 (stereo not drawn)	none
O=C(NC1=NCCS1)c1cc(-c2cccc(Br)c2)nc2ccccc12	MEKK3 PB1 HTS 148.0, WT yeast gro inh 80.1 | MEKK2wt confirm inactive | MEKK2mut-MEK5 inactive | MEKK3 confirm inactive
CC1(C(=O)NCc2ccc(Cl)c(Cl)c2)Oc2cccnc2NC1=O (stereo not drawn)	none
C=CCNCCOCCOc1ccccc1-c1ccccc1	none
COc1ccccc1C1C2CCCCC2(O)CCN1CC(=O)Nc1ccccc1 (stereo not drawn)	none
CN1CCN(C2=Cc3ccccc3Sc3cc(F)c(Cl)cc32)CC1	MEKK2 WT-MEK5 134, WT yeast gro inh 98 | MEKK2wt confirm inactive | MEKK2mut-MEK5 inactive | MEKK3 confirm inactive
Cc1nn(-c2ccccc2)c(C)c1/C=N/NC(=O)c1cccs1	MEKK3 PB1 HTS 133 | MEKK2wt confirm inactive | MEKK2mut-MEK5 inactive | MEKK3 confirm inactive
CCOC(=O)/C(=C\c1cccc(O)c1)c1nc2sc(C)c(C)c2c(=O)[nH]1	none
O=C(CSc1cccc[n+]1[O-])N1CCCc2ccccc21	MEKK2 WT-MEK5 25.0[inhibitor] | MEKK2wt confirm inactive | MEKK2mut-MEK5 inactive | MEKK3 confirm inactive
Cn1c(=O)oc2cc(S(=O)(=O)NCc3ccc(Cl)cc3)ccc21	MEKK3 PB1 HTS 0.0[inhibitor], MEKK2 WT-MEK5 -6.0[inhibitor] (no result: ABCB1 inh, ABCG2 block, WT yeast gro inh) | MEKK2wt confirm inactive | MEKK2mut-MEK5 inactive | MEKK3 confirm inactive
N#Cc1cccc(NC(=O)CC2CCCCC2)c1	MEKK2 WT-MEK5 -3.0[inhibitor] | MEKK2wt confirm inactive | MEKK2mut-MEK5 inactive | MEKK3 confirm inactive
Cc1ccc(S(=O)(=O)N2CCOCC2)cc1NC(=O)COC(=O)C1COc2ccccc2O1 (stereo not drawn)	MEKK3 PB1 HTS 144.0 | MEKK2wt confirm inactive | MEKK2mut-MEK5 inactive | MEKK3 confirm inactive
Cc1cccc(-n2ncc3c2CCCC3NC(=O)C2CCOCC2)c1C (stereo not drawn)	none (no result: ABCB1 inh, ABCG2 block, WT yeast gro inh)
CCCCC1=C([O-])C2N=CC=CC2=[N+](c2ccccn2)C1=O (stereo not drawn)	MEKK3 PB1 HTS 138 | MEKK2wt confirm inactive | MEKK2mut-MEK5 inactive | MEKK3 confirm inactive
O=C1NC2=C(C(=O)CCC2)C(c2cccc([N+](=O)[O-])c2)N1 (stereo not drawn)	none (no result: ABCB1 inh, ABCG2 block, WT yeast gro inh)
CCN1C(=O)c2cccc3c(NC(=O)c4ccc(OC)c(OC)c4)ccc1c23	none
CCn1cc([N+](=O)[O-])c(=O)c2cc(F)c(N3CCOCC3)cc21	none (no result: ABCB1 inh, ABCG2 block, WT yeast gro inh)
COc1ccc2cc(C(C)C(=O)N3CCC(C(N)=O)CC3)ccc2c1 (stereo not drawn)	none (no result: ABCB1 inh, ABCG2 block, WT yeast gro inh)
O=C(NCC(=O)N(c1cccnc1)C(C(=O)NC1CCCCC1)c1ccccc1F)c1ccco1 (stereo not drawn)	none (no result: ABCB1 inh, ABCG2 block, WT yeast gro inh)
CC1C(=O)N2CCCc3cc(NC(=O)CC(C)(C)C)cc1c32 (stereo not drawn)	none (no result: ABCB1 inh, ABCG2 block, WT yeast gro inh)
CNC(=S)N/N=C/c1c(C)nn(-c2ccccc2)c1Cl	none
S=c1nc(SCc2ccccc2)[nH]c2ccccc12	MEKK3 PB1 HTS 49[inhibitor], WT yeast gro inh 62 | MEKK2wt confirm inactive | MEKK2mut-MEK5 inactive | MEKK3 confirm inactive
CCN(CC)c1ccc(C=N/C(C#N)=C(\N)C#N)cc1	MEKK3 PB1 HTS 1.0[inhibitor] (no result: MEKK2 WT-MEK5) | MEKK2wt confirm inactive | MEKK2mut-MEK5 inactive | MEKK3 confirm inactive
CCc1nc(NCc2ccc3c(c2)OCO3)c2oc3ccccc3c2n1	none
CCOC(=O)Cn1c(C)[n+](CC(=O)c2ccccc2)c2ccccc21	none (no result: ABCB1 inh, ABCG2 block, WT yeast gro inh)
CC(C)(C)c1nnc(N/N=C/c2cc(Br)ccc2O)n(N)c1=O	MEKK3 PB1 HTS 142 | MEKK2wt confirm inactive | MEKK2mut-MEK5 inactive | MEKK3 confirm inactive
Cc1nn(-c2ccccc2)c(C)c1/C=N/NC(=O)c1cc(-c2cccs2)[nH]n1	none
C=C(C)C(=O)Nc1nnc(-c2ccccc2C)s1	MEKK3 PB1 HTS 74[inhibitor] | MEKK2wt confirm inactive | MEKK2mut-MEK5 inactive | MEKK3 confirm inactive
CC(C)CCNCC(O)CON=C1c2ccccc2-c2ccccc21 (stereo not drawn)	MEKK2 WT-MEK5 161 | MEKK2wt confirm inactive | MEKK2mut-MEK5 inactive | MEKK3 confirm inactive
CN(C)n1cccc1/C=C(\C#N)S(=O)(=O)c1ccc(Cl)cc1	MEKK3 PB1 HTS 139 (no result: ABCB1 inh, ABCG2 block, WT yeast gro inh) | MEKK2wt confirm inactive | MEKK2mut-MEK5 inactive | MEKK3 confirm inactive
